Screens: PubChem BioAssay, several laboratories
Only some compounds are listed: those with a hit (about 0.57% of all), similar ones and a draw of the others.
JMJD2C inh = blocks human GASC-1 demethylase activity; GST-JMJD2C(1-420) H3K9me3 demethylation, DELFIA europium; Q9H3R0; actives 0.069% (n = 330,000); inhibition, % at 2.35 µM;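 active = more than half of a compound's replicate wells show inhibition beyond 50%, single wells judged on their own value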;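 note: signal counts dimethyl H3K9 product captured on neutravidin plate; 0% = median of DMSO wells and 100% = 0.3 times that DMSO median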
VLA-4 inh = inhibition in a human VLA-4 binding assay. P13612. actives 0.2% (n = 330,000). AID 2557. inhibition, % (about 7 µM as worked out from the volumes in the protocol). VLA-4 expressing cells, ligand binding flow cytometry; in the data active = inhibition above about 50%
Target sequence (P13612 whole entry, looked up): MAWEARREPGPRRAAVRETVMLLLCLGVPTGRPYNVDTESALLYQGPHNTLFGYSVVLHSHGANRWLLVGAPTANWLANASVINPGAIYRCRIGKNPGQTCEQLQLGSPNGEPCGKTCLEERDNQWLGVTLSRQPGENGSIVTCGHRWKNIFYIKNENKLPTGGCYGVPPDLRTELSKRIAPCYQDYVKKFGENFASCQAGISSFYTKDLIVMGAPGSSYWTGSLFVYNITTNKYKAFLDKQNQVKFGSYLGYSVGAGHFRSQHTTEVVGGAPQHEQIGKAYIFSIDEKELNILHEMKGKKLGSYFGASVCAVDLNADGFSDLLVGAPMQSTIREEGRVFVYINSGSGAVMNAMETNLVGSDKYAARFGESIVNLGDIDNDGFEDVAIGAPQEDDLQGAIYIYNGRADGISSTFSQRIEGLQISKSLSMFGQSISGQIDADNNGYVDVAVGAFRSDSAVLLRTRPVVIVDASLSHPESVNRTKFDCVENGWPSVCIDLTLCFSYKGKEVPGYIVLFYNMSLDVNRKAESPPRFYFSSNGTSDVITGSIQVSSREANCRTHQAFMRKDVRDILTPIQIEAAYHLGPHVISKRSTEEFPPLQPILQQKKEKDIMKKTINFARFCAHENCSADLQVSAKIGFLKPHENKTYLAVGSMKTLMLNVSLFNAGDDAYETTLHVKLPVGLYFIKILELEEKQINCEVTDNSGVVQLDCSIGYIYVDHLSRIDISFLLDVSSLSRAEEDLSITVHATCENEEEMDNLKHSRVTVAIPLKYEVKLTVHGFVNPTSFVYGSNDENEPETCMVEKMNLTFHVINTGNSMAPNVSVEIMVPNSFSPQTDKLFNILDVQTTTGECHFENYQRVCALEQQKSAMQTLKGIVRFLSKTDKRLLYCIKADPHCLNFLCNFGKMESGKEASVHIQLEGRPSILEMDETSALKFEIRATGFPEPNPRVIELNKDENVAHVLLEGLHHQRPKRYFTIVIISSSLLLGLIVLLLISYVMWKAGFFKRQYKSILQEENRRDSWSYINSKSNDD
Arr AP2 block = human beta-arrestin and AP2 interaction inhibition | inhibition, % at 10 µM | actives 0.31% (n = 340,000) | FITC-arrestin peptide / GST-AP2 beads, flow cytometry; AP2 beta2 appendage carries R879A mutation;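 active = inhibition above a set limit, near 3 SD of compounds lacking own fluorescence, cut at about 54% in these data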;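 note: plate controls were DMSO wells for no effect and 5 µM unlabelled arrestin peptide for full effect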
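Measured by: flow cytometry, FL1 (488/535 nm); Material: AP2 appendage R879A on GSH beads; Evaluation: percent response; Timing: pre-incubation 12 min, peptide binding 1 h, room temperature; Also added: 50 nM FITC-arrestin peptide; Medium: PBS with 0.05% Tween 20 and 0.1% BSA.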
pCIP destab = compounds decreasing mouse p/CIP protein stability. Q05BA5. actives 0.01% (n = 290,000). decrease of EGFP signal, % at 10 µM. F442A p/CIP-EGFP cells, EGFP fluorescence, 16 h;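 active = EGFP signal decrease of at least 30% at 10 µM or well 3 SD below plate mean, unless failing retest; inactive = the rest, including hits failing retest or dose response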
VLA-4 allo CP = confirmation of allosteric modulators of human VLA-4 integrin; shares compounds with VLA-4 inh; U937 cells, HUTS-21 LIBS mAb binding, flow cytometry; LDV ligand present at threefold Kd; inhibition, % at 6.7 µM; actives 2% (n = 1,300); AID 2813; in the data active = inhibition above about 40%;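 note: 0% = ligand without compound and 100% = no ligand background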
* = called active by the depositor; ? = inconclusive; nt = no result shown; ! = not confirmed by another sample.

SMILES	JMJD2C inh	VLA-4 inh	Arr AP2 block	pCIP destab	VLA-4 allo CP
COc1cccc(C(C(=O)NC2CCCCC2)N(C(=O)Cc2cccs2)c2ccc(-n3cnnn3)c(OC)c2)c1 (stereo not drawn)	-1	54*	2	-10	-4
O=C(CNC(=O)c1sc2ccccc2c1Cl)NCc1cccc(C(F)(F)F)c1	-2	53*	20	nt	0
COc1ccc(Cl)cc1NC(=O)CN(C)C(=O)C1CC(=O)N(Cc2ccc(C)cc2)C1 (stereo not drawn)	7	-10	2	nt	nt
CCN(CC(=O)Nc1ccc(NC(C)=O)cc1)C(=O)/C=C/c1cccs1	-3	54*	-1	-8	4
CC(=O)Cn1c(=O)oc2ccccc21	20	-8	-4	-8	nt
O=C(c1cc(-c2ccco2)nc2ccccc12)N1CCN(Cc2ccccc2)CC1	0	5	7	nt	-3
Cc1cc2c(cc(C(=O)OC(C)C(=O)NCc3ccccc3)n2C)o1 (stereo not drawn)	nt	nt	42	nt	nt
CCN(CC)C(=O)Cn1c(=O)oc2ccccc21	2	6	8	-3	-13
O=C(c1cccc(NC2=NC3CS(=O)(=O)CC3S2)c1)N1CCN(c2ncccn2)CC1 (stereo not drawn)	1	3	-3	3	-1
CCOc1cc(C(=O)Nc2nnc(CC)s2)ccc1OCC(=O)N1CCOCC1	6	-8	-6	-19	nt
CCOC(=O)C(NC(=O)c1cccc(Cl)c1)(Nc1nnc(C)s1)C(F)(F)F (stereo not drawn)	12	47	1	-4	10
COc1cc2c(cc1OC)C(C)N(CCN1C(=O)c3ccccc3C1=O)CC2 (stereo not drawn)	4	44	5	2	-7
O=C(COC(=O)c1c(Cl)cccc1Cl)NC1CCCCCCC1	4	6	17	nt	1
N=C(N)N=Nc1c(O)[nH]c2ccc(Br)cc12	15	53*	3	-12	0
COc1cccc(-c2cc(=O)c3cc(NC(=O)c4ccc(Cl)cc4)ccc3[nH]2)c1	-11	50*	1	4	-2
NC(=O)CSc1nnc(Cc2csc(Nc3ccc(F)cc3)n2)n1Cc1ccccc1	-3	1	-12	-13	nt
COc1ccc(CSc2nnc(C)n2N)cc1[N+](=O)[O-]	41	9	33	-6	nt
Cc1ccc(-c2nn3c(C)nnc3c3ccccc23)cc1S(=O)(=O)NCCO	-21	-6	0	1	1
NS(=O)(=O)c1ccc(CNC(=O)C(Cc2ccccc2)NS(=O)(=O)c2ccccc2F)cc1 (stereo not drawn)	-2	43	12	2	-9
O=C(NCCCN1CCCC1=O)c1cc(-c2ccc(F)cc2)nc2ccccc12	0	0	7	nt	nt
CC1CCCC(NC(=O)CN2C(=O)COc3ccccc32)C1C (stereo not drawn)	2	-1	3	-14	nt
CCc1c(C)nc2[nH]nc(NC(=O)C(F)(F)F)n2c1=O	-7	6	-5	6	nt
CCCOc1c(OC)cccc1C1CC(=O)Nc2cc3c(cc21)OCO3 (stereo not drawn)	-2	2	-6	-16	nt
Cc1cc(=O)oc2cc(OCC(=O)OCC(=O)Nc3ccccc3Br)ccc12	-5	-1	1	1	nt
CCOC(=O)N1CCN(C(=O)c2cccc(NC3=NC4CS(=O)(=O)CC4S3)c2)CC1 (stereo not drawn)	-1	10	25	6	7
SMILES	JMJD2C inh	VLA-4 inh	Arr AP2 block	pCIP destab	VLA-4 allo CP
Cc1ccc(C(=O)OCC(=O)Nc2cccc(Cl)c2C)c(O)c1	-1	1	-8	-16	-5
CC(C)[C@@H]1CN=C(N)N1C[C@@H]1CCCN1C[C@H](C)N1C[C@@H](Cc2ccccc2)N(CCc2ccc(Cl)c(Cl)c2)C1=N	nt	53*	-2	nt	3
COc1cc2c(cc1NC(=O)COc1ccc3ccccc3c1)oc1ccccc12	7	7	-2	5	nt
O=C(CNS(=O)(=O)c1ccccc1F)OCC(=O)c1c[nH]c2ccccc12	7	9	2	nt	nt
CNCc1ccccc1Sc1ccc(O)c(O)c1	-8	6	19	4	nt
C/C(=C\C=C(C#N)C#N)c1cc(C#N)c(N)o1	8	nt	11	-33	nt
COC(=O)c1ccc(OCc2nc(N)nc(N3CCOCC3)n2)cc1	-8	2	23	2	nt
CCn1ccnc1CNC(=O)C1CCC(=O)N(Cc2cccc(C(F)(F)F)c2)C1 (stereo not drawn)	-18	21	-9	-7	nt
COc1ccc2c(-c3ccc(OCCN4CCCCC4)cc3)c(-c3ccccc3OC)sc2c1	nt	nt	-4	nt	0
COc1cccc2c1CCC1=CC(=O)CCC12C (stereo not drawn)	nt	nt	14	nt	nt
O=S(=O)(NCC(c1cccnc1)N1CCN(c2ccc(F)cc2)CC1)c1cc(F)ccc1F (stereo not drawn)	1	-20	-6	nt	nt
C=CCn1cccc(C(=O)Nc2ccc(OCC)cc2)c1=O	-5	11	-17	-15	nt
CCOc1ccc(CN2CCN(Cc3cn(CC)nc3C)CC2CCO)cc1 (stereo not drawn)	?	42	-12	-8	2
O=C(NCCC1=CCCCC1)C1CCN(S(=O)(=O)c2ccccc2)CC1	5	1	6	19	nt
COc1cccc(C2CC(=O)Nc3cc4c(cc32)OCCO4)c1OC(C)C (stereo not drawn)	4	-10	5	-5	-6
Nc1nc2ncc(CNc3ccc(C(=O)N[C@@H](CCC(=O)O)C(=O)O)cc3)nc2c(=O)[nH]1	-9	-8	-1	6	nt
COC(=O)[C@@H]1[C@@H](C#N)C2(c3ccccc3-c3ccccc32)N(c2ccc(Cl)cc2)N1C#N	1	58*	-2	-19	39
O=C(Nc1cccc(Cl)c1)Nc1cccc(C(=O)O)c1	-41	0	0	-7	5
COc1ccc(/C=C\C(=O)NCc2ccc3c(c2)cc(C)n3C)cc1OC	-31	58*	6	6	2
O=C(CN(CC1CCCO1)C(=O)c1nsc(Cl)c1Cl)NC1CCCC1 (stereo not drawn)	-8	57*	26	-6	4
Cc1cccc(C(=O)OCC(=O)N(C)c2ccccc2)c1C	-4	3	20	-13	0
Cc1cc2nc3c(c(=O)n2[nH]1)CCCC3	5	91*	1	-5	2
CCCC(=O)NC(c1ccc(OC)c(OC)c1)c1cc(Cl)c2cccnc2c1O (stereo not drawn)	12	3	9	-13	nt
CCN(CC)C(=O)c1cnn(-c2ccccc2)c1NC(=O)c1cccc(F)c1	-8	0	34	-2	nt
CCN(CC(=O)Nc1c(F)cccc1F)C(=O)c1ccc2ccccc2n1	2	2	5	nt	nt
CC(C)(C)OC(=O)n1cc(C(=O)c2ccccc2O)cn1	-1	50*	-2	-10	7
Cn1c(=O)c2nc(SCCO)n(C)c2n(C)c1=O	nt	nt	-9	nt	nt
